BB579 growth dn: reduces growth of yeast BB579 in restrictive medium; AID 804; S. cerevisiae BB579 growth, OD615, 48 h; hit rate 0.51% among 140,000; inhibition, % at 10 µM;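 active means inhibition above a set limit, 3 SD over the mean compound inhibition, cut at about 44% in these data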
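Assay system: S. cerevisiae DeaD strain BB579 yeast. Medium: CSMM-D restrictive synthetic medium containing dextrose (glucose). Times: 4 h cell preincubation, 48 h compound exposure, 30 °C humidified. Signal: OD615 turbidity measurement. Benchmarks: positive control amphotericin B 10 µg/mL.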
RAM inhibit: yeast RAM network inhibition; S. cerevisiae dse1pr::URA3 reporter, 5-FOA growth OD615, 2 d; analog-sensitive cbk1-as2 kinase mutant strain; inhibition, % at 50 µM; hit rate 1.8% among 190,000; AID 868;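 active means inhibition above a set limit, 3 SD over mean compound inhibition, cut at about 8.4% in these data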;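 further: inhibition rescues growth on 5-FOA so higher OD means more RAM inhibition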
Yeast life ext: extends the lifespan of yeast | S. cerevisiae growth with nicotinamide, OD615; deaD strain in restrictive glucose medium | hit rate 0.68% among 130,000 | inhibition of the nicotinamide effect, % at 10 µM;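 active means inhibition above a set limit, placed 3 SD over the median of all compounds, cut at about 26% in these data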
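Test system: DeaD-strain S. cerevisiae / Buffer or medium: restrictive glucose medium / Also added: nicotinamide 1.5 mM / Doses: one concentration, 10 µM, DMSO 0.25% / Schedule: 48 h at 30 °C / Signal: OD615 measurement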
SDO1 yeast rescue: compounds rescuing growth of sdo1-depleted yeast, bone marrow failure model; S. cerevisiae sdo1-depleted JHY4D growth rescue, OD600 30 h; hits give high values; pdr5 snq2 efflux-pump mutant strain; z-score at 10 µM; hit rate 0.21% among 140,000;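 active means z-score above 3 at both the 24 hr and the 30 hr optical density reads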
Hits are given with their value; i = inactive; nt = no result shown. A selection: hits, their analogues and other compounds. The true share with any hit is near 2.7%.

SMILES | BB579 growth dn | RAM inhibit | Yeast life ext | SDO1 yeast rescue
COCCOC(=O)c1c(C)oc2ccc(OC(=O)N(C)C)cc12 | i | i | i | i
CNC(=O)Oc1cccc(-c2cn3cc(OC(=O)NC)ccc3n2)c1 | 51 | i | i | i
CN1C(=O)C(=Cc2ccc(N3CCOCC3)o2)C(=O)N(C)C1=O | i | i | i | i
N#CSCC(=O)N1c2ccccc2CCc2ccccc21 | i | i | 43 | i
Cc1ccc(NP(=O)(c2ccccc2)c2nc3ccccc3s2)cc1 (configuration not stated) | nt | i | nt | nt
O=C1NC(=O)N(Cc2ccccc2)C(=O)/C1=C\c1ccco1 | nt | i | nt | nt
CCc1ccc(-n2c(O)c(/C=N/NC(=O)c3ccncc3)c(=O)[nH]c2=O)cc1 | i | 11 | i | i
CCN1CCN(Cc2cc(C(C)(C)C)c(O)c(C(C)(C)C)c2)CC1 | i | i | i | i
CNS(=O)(=O)c1ccc(N=Cc2c(O)n(-c3ccccc3)c(=O)[nH]c2=O)cc1 | nt | 9.4 | nt | nt
Cc1cc(C=C2C(=O)N(C)C(=S)N(C)C2=O)c(C)n1-c1cccnc1 | i | i | 51 | i
O=C(COC(=O)Cc1ccccc1)Nc1cccnc1Cl | nt | i | nt | nt
CCCCCc1nc2c(c(=O)c3ccccc3n2C)c(=O)n1C1CCCCCC1 | i | i | 34 | i
CN=C(SCc1cc2c(cc1Cl)OCO2)c1c(O)n(C)c(=O)n(C)c1=O | i | i | 56 | i
CN1C(=O)C(=Cc2ccc(N3CCCCCC3)o2)C(=O)N(C)C1=S | i | 8.7 | i | i
CCCCCn1c(=O)c(C(=O)NCc2ccncc2)c(O)c2ccccc21 | i | i | i | i
CCN(CC)C(=O)c1ccc(N2C(=O)C3CC=C(Cl)CC3C2=O)cc1 (configuration not stated) | i | i | 26 | i
COc1cc(/C=C2\C(=O)NC(=O)N(CCc3ccc(F)cc3)C2=O)ccc1O | i | i | i | i
CN(C)C1(c2nnnn2CCOC(=O)Nc2ccc(Cl)cc2)CCCCC1 | i | i | 66 | i
CCCCCc1nc2ccccc2c(=O)n1-c1ccccc1[N+](=O)[O-] | i | i | i | i
CCN(CCNc1ccc([N+](=O)[O-])c2cccnc12)S(=O)(=O)c1ccccc1 | i | i | i | i
CNS(=O)(=O)c1ccc(N=Cc2c(O)n(-c3cccc(C)c3)c(=O)[nH]c2=O)cc1 | nt | i | nt | nt
CCC(=Nc1ccccc1NC(C)=O)c1c(O)n(C)c(=O)n(C)c1=O | i | i | i | i
CCCCn1c(=O)c(C=Nc2cc([N+](=O)[O-])ccc2OC)c(O)n(CCCCl)c1=O | i | i | i | i
O=c1[nH]c(O)c(N=Nc2cc(C(F)(F)F)ccc2Cl)c(=O)[nH]1 | nt | i | nt | nt
Fc1ccc(C(OCCN2CCCC2)c2ccc(Br)cc2)cc1 (configuration not stated) | i | i | i | i
SMILES | BB579 growth dn | RAM inhibit | Yeast life ext | SDO1 yeast rescue
Cc1cc(/C=C2/C(=O)NC(=O)N(C)C2=O)c(C)n1-c1ccccc1 | nt | i | nt | nt
COc1ccc(CN2CCCCC2c2cccnc2)cc1C (configuration not stated) | i | i | i | i
CC(C)c1ccc(-n2c(O)c(/C=N/NC(=O)c3ccncc3)c(=O)[nH]c2=O)cc1 | i | i | i | i
Cc1ccc(C(=O)n2cc(CCN3CCS(=O)(=O)CC3)c3ccccc32)cc1 | i | i | i | i
O=C1NC(=O)N(Cc2ccco2)C(=O)/C1=C/c1cccn1CCOc1ccccc1Cl | i | 8.7 | i | i
O=C1NC(=S)N(c2ccccc2F)C(=O)/C1=C\c1cccs1 | 73 | i | i | i
Nc1c(C(=O)NCCc2ccccc2)c2nc3ccccc3nc2n1CCN1CCOCC1 | 99 | i | i | i
Cc1c2ccncc2c(C)c2c1[nH]c1ccccc12 | 100 | i | i | i
Cn1c(O)c(C(=O)c2ccccc2Cl)c(=O)n(C)c1=O | i | i | nt | i
C=CCN(c1ccc(C(=O)N(CC)CC)cc1)S(C)(=O)=O | i | i | nt | i
CCN1C(=O)C(=Cc2cc(C)n(C3CC3)c2C)C(=O)N(CC)C1=S | i | i | i | i
CN1C2CCC1/C(=C/c1ccccn1)C(=O)/C2=C\c1ccccn1 | i | i | 37 | i
Cc1cc(C)cc(N2C(=O)NC(=O)/C(=C\C=C\c3ccco3)C2=O)c1 | i | i | 28 | i
CC(=O)OC1(c2ccccc2)CCN(C)C2CCCCC21 (configuration not stated) | i | i | i | i
CC(C)n1c(=O)c(C=Nc2ccc(S(N)(=O)=O)cc2)c(O)n(Cc2ccco2)c1=O | i | i | i | i
Cc1ccc(C(=O)N/C(=C\Cl)P(=O)(c2ccccc2)c2ccccc2)cc1 | i | i | i | i
O=P(Oc1ccccc1)(Oc1ccccc1)C(Nc1ccccc1)c1ccccc1 (configuration not stated) | i | 9.4 | i | i
O=c1[nH]c(=S)[nH]c(O)c1N=Nc1ccc2c(c1)OCO2 | nt | 10.0 | nt | nt
CCC(C)NC(=O)c1c(N)n(CC2CCCO2)c2nc3ccccc3nc12 (configuration not stated) | i | 9.1 | i | i
CCOc1ccc(/C=C2/C(=O)NC(=O)N(CCc3ccc(F)cc3)C2=O)cc1 | i | i | 49 | i
Cc1cc(C=C2C(=O)NC(=S)NC2=O)c(C)n1-c1ccc2c(c1)OCO2 | i | i | 39 | i
CC1=CC(=C2C(=O)NC(=S)NC2=O)C=C(C(F)(F)F)N1CCc1ccccc1 | nt | 11 | nt | nt
COc1ccc(C(=O)C(C)(C)NO)cc1 | 52 | i | i | i
CCCCn1c(=O)c(C=Nc2ccc(Cl)cc2)c(O)n(Cc2ccco2)c1=O | i | 8.5 | i | i
O=C1NC(=O)N(CCC2=CCCCC2)C(=O)/C1=C/c1ccc(O)cc1 | i | i | 41 | i
SMILES | BB579 growth dn | RAM inhibit | Yeast life ext | SDO1 yeast rescue
O=C(COc1ccc(Br)cc1)N1CCN(Cc2ccncc2)CC1 | i | i | i | i
O=C1/C(=C/c2ccc([N+](=O)[O-])cc2)N2CCC1CC2 | i | i | i | i
O=C(Nc1ccc(C(F)(F)F)cc1)c1cccn(Cc2ccc3c(c2)OC(F)(F)O3)c1=O | i | 10 | i | i
Cc1ccc(N2C(=O)NC(=O)/C(=C/C=C/c3ccco3)C2=O)cc1 | i | i | 27 | i
O=c1c2ccccc2nc(CSc2ncnc3nc[nH]c23)n1-c1ccccc1Cl | i | 10 | nt | i
CCCCCCn1c(=O)c(C(=O)Nc2cnccn2)c(O)c2ccccc21 | nt | 8.7 | nt | nt
CCN(CCNc1ccc([N+](=O)[O-])c2cccnc12)S(=O)(=O)c1ccc(Cl)cc1 | i | 9.5 | i | i
CCOc1ccc(N2C(=O)/C(=C\c3cccs3)C(=O)NC2=S)cc1 | nt | i | nt | nt
c1ccc2c(c1)[nH]c1cnccc12 | i | i | i | i
Nc1ccccc1C(=O)OCC(=O)N1CCc2ccccc21 | i | i | i | i
Cc1cccc(C)c1NC(=O)c1cccn(Cc2ccc3c(c2)OC(F)(F)O3)c1=O | i | i | i | i
COC(=O)CSC1=NP(=S)(SCC(=O)OC)N2CCCC2=C1C#N (configuration not stated) | i | i | i | i
CCN(CC)c1ccc(N=Cc2c(O)n(-c3ccc(Cl)cc3)c(=O)[nH]c2=O)cc1 | i | 11 | i | i
CCN1C(=O)C(=Cc2ccc(C)s2)C(=O)N(CC)C1=S | i | 9.5 | 66 | i

Screening data as filed in PubChem.
